This is a sample that favours compounds with a hit; in the whole collection about 2.6% have one here.
EP2 mod – EP2 receptor modulators, cAMP readout, primary screen, cell-based, HTRF cAMP, PGE2 stimulation; EP2-expressing cells, cAMP HTRF FRET, PGE2 co-stimulation; AID 940, 2007; induction, % at 25 µM; 260,000 compounds, 0.83% hits;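 active means compounds whose cAMP rise, as percent of the full-agonist control response, exceeds 60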;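 further: rat C6 glioma line stably carrying human EP2 under a CMV promoter; the protocol text gives 20 µM as final concentration; 100% = response of wells given 1 µM PGE2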
Target sequence (P43116 whole entry, looked up): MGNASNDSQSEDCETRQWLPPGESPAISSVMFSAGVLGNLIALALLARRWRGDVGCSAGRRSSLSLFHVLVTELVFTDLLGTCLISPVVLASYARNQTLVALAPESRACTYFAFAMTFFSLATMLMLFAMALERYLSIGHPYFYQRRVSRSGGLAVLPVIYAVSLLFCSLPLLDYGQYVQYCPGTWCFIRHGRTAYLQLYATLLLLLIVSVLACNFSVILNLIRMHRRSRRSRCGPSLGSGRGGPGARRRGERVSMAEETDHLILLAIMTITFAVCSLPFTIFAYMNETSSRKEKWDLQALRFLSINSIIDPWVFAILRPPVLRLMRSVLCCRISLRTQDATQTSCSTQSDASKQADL
PGE2 EP2 inh – human EP2 receptor antagonists, primary screen, TR-FRET cAMP, C6 glioma cells; C6 glioma cells expressing human EP2; cells stimulated with saturating PGE2; inhibition, % at 25 µM; Prostaglandin E2 receptor EP2 subtype (Homo sapiens), P43116; 260,000 compounds, 0.52% hits; AID 1422, 2008;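 active means percent inhibition above 40 after rounding to a whole number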;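 further: rat C6 glioma host cells with rolipram phosphodiesterase inhibitor present; the protocol text gives 20 µM as final concentration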
T cell HTS – modulators of CD8 T cell-vesicle binding, primary screen, mouse 2C CD8+ T cells, flow cytometry; 2C CD8+ T cell-vesicle binding; active compounds read low; response (vesicle binding), % at 7 µM; 330,000 compounds, 0.068% hits;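 active means response, share of CD8 T cells binding vesicles, and their 90th percentile fluorescence all below set limits, cut at about 80% in these data, passing the limit was not always enough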;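 further: values below 100% mean blocked vesicle binding to the CD8+ T cells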
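Benchmarks: naked versus QL9-loaded vesicles / Assay system: purified 2C TCR transgenic mouse naive CD8+ T cells / Technique: high-throughput flow cytometry with anti-B7-1 and anti-CD8 staining / Timing: Cell–vesicle co-incubation 1.5 h at 37 °C, staining 20 min on ice / Read-out: percent CD8+ FL2 mean versus row control / Probe or stimulus: QL9-loaded Drosophila micro-vesicles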
Granule exo inh – LAMP-1 surface exposure blockers, TALL-104 cells – cell-based, flow cytometry, MLPCN library, primary screen; TALL-104 LAMP-1 surface exposure; cells stimulated with thapsigargin and PMA; inhibition, % at 10 µM; 360,000 compounds, 0.66% hits; AID 651702, 2012;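 active means inhibition above about 55%, limit read from the data; inconclusive means no clear call, values can overlap the other calls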
MC4R antag cAMP – MC4R antagonists of cAMP signaling, primary screen, cell-based, TR-FRET, antagonist arm of biased-ligand search | 360,000 compounds, 0.48% hits | inhibition, % at 6.5 µM | MC4R-expressing cells, MTII-stimulated cAMP, LANCE TR-FRET | Melanocortin receptor 4 (Homo sapiens), P32245;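 active means inhibition above its plate's cutoff, the mean of tested wells on that plate plus 3 SD, cut at about 29% in these data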;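 further: 0% = Melanotan II alone and 100% = Melanotan II plus saturating MCL0020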
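Assay system: U2OS-MC4R stable cell line; Also added: Melanotan II; Technique: Eu-cAMP/anti-cAMP TR-FRET, emission 671 nm; Times: 30-min compound, 1-h challenge, 1-h detection, room temperature.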
MC4R ag barr – MC4R agonists recruiting beta-arrestin, primary screen, cell-based, luminescence, agonist arm of biased-ligand search | Melanocortin receptor 4 (Homo sapiens), P32245 | AID 540308, 2011 | 360,000 compounds, 0.98% hits | activation, % at 8.9 µM | U2OS MC4R beta-arrestin complementation; percent of melanotan II response, DMSO zero;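 active means activation above a per-plate cutoff, the mean activation of sample wells on that plate plus 3 SD, cut at about 8% in these data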
MC4R barr ag – MC4R beta-arrestin agonists, retest, confirmation, cell-based, luminescence, U2OS; shares compounds with MC4R ag barr; U2OS MC4R beta-arrestin recruitment; scaled DMSO 0%, Melanotan II 100%; activation, % at 8.9 µM; 2,400 compounds, 31% hits; AID 602192, 2012;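 active means mean activation across replicates above the hit cutoff set in the earlier primary screen, cut at about 8% in these data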
MOR-DOR barr ag – agonists of MOR-DOR heterodimerization, counter-screen for MC4R biased agonist project, cell-based, luminescence. AID 602194, 2012. shares compounds with MC4R ag barr. U2OS PathHunter beta-arrestin, beta-gal luminescence; percent of deltorphin B response, DMSO zero. 2,400 compounds, 5.8% hits. activation, % at 9.2 µM;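 active means mean activation across replicates exceeds the hit threshold derived in the earlier primary screen, cut at about 18% in these data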;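 further: 100% = deltorphin B at 0.9 µM final and 0% = DMSO alone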
* marks the source's active call; other numbers are inactive results; i = inactive; u = inconclusive; x = no result given.

SMILES	EP2 mod	PGE2 EP2 inh	T cell HTS	Granule exo inh	MC4R antag cAMP	MC4R ag barr	MC4R barr ag	MOR-DOR barr ag
COc1ccc(Nc2nc(-c3cccs3)nc3ccccc23)cc1	45	9	98	37	4	1	x	x
CC(CCc1ccccc1)NC(=O)c1ccc(NC(=O)c2ccc(Cl)cc2Cl)cc1 (stereo not drawn)	-16	6	90	-2	1	9.9*	7	6
N=c1ccn2c(n1)O[C@@H]1C2O[C@H](CO)[C@H]1O (stereo partly drawn)	28	14	x	x	x	x	x	x
Cc1ccc(Cl)cc1NC(=O)C1CC(=O)Nc2ncnn21 (stereo not drawn)	-3	6	366	-2	16	1	x	x
Cc1ccc(C)c(NC(=O)CCN2CC(C)OC(C)C2)c1 (stereo not drawn)	10	8	545	-5	2	0	x	x
CCOC(=O)c1cc(-c2ccccc2)sc1NC(=O)COC(=O)c1cccc(S(N)(=O)=O)c1	-35	8	180	-1	-13	16*	19*	22*
COc1ccc(OCc2nn3c(-c4cccc(OC)c4)nnc3s2)cc1	1	4	229	-1	7	11*	4	3
COc1ccc2c(c1)CCc1c(C(=O)NCCc3ccc(OC)c(OC)c3)noc1-2	-36	6	200	1	-7	20*	6	3
CCN(CC)C(=O)Cn1nc2c(C)cc3cc4c(cc3n2c1=O)OCO4	4	6	x	x	x	x	x	x
O=[N+]([O-])c1ccccc1S(=O)(=O)NCCc1ccncc1	3	5	773	1	5	-2	x	x
COc1cc(-c2nnc3sc(Cc4ccc(Cl)cc4)nn23)cc(OC)c1OC	x	x	699	-2	-66	14*	11*	3
Cc1cccc(NC(=O)c2ccc(-n3cncn3)c([N+](=O)[O-])c2)c1	x	x	364	-9	3	-1	x	x
CC1=CC2=NC(=O)/C(=C/c3cccn3Cc3ccccc3)C(=N)N2O1	0	10	262	0	12	-2	x	x
Cn1c(CNC(=O)c2ccc(Cl)cc2)nnc1SCC(=O)Nc1sc2c(c1C#N)CCCC2	-6	9	i	4	-1	17*	1	4
O=C(Nc1ccc(Cl)cc1)OCc1cc(-c2ccccc2Cl)on1	-26	x	232	-1	4	11*	8.6*	5
CCN(CC)c1ccc(NC(=O)c2cc(OC)cc(OC)c2)c(C)c1	5	x	317	-2	-24	-4	x	x
O=C(O)C1C2C=CC(C3CC23)C1C(=O)O (stereo not drawn)	-2	6	534	9	4	2	x	x
O=C(CCN1C(=O)/C(=C/C=C/c2ccccc2)SC1=S)Nc1cccnc1	-8	7	243	4	-7	12*	32*	13
CCc1c(C(=O)Nc2cc(C)ccc2OC)[nH]c(C)c1C(C)=O	15	7	510	-1	3	11*	10*	6
CSc1cccc(NC(=O)CN(c2ccc(C)cc2C)S(C)(=O)=O)c1	-27	12	186	16	11	10*	-1	4
Cc1ccc(C)c(N2CCN(C(=O)c3ccc(N4CCCC4=O)cc3)CC2)c1	x	x	635	-4	17	1	x	x
COc1cccc(-c2cnc3c(NC(C)=O)cc(-c4ccc(C(=O)N5CCOCC5)cc4)cn23)c1	x	x	x	-8	19	15*	20*	3
COC(=O)c1[nH]c(C)c(/C(O)=C2\C(=O)C(=O)N(CCN3CCOCC3)C2c2cccs2)c1C (stereo not drawn)	36	8	429	-3	7	0	x	x
CCOC(=O)N1CCN(C(=O)CSc2ccc(-c3ccc(OC)c(OC)c3)nn2)CC1	5	3	652	-2	7	-2	x	x
COc1ccc(-c2nnc3n2N=C(C)CS3)cc1	6	6	394	-1	8	-1	x	x
SMILES	EP2 mod	PGE2 EP2 inh	T cell HTS	Granule exo inh	MC4R antag cAMP	MC4R ag barr	MC4R barr ag	MOR-DOR barr ag
CCOc1ccccc1C(=O)NCC(=O)NCCSc1ccc(Br)cc1	x	x	x	6	-2	15*	2	5
CCN1C(=O)/C(=C\N2CCN(c3ccc(F)cc3)CC2)SC1=S	-21	6	306	-1	1	19*	2	6
CN(Cc1ccccc1)C(=O)c1ccc(Nc2nc(C(N)Cc3ccc(C(F)(F)F)cc3)cs2)nc1 (stereo not drawn)	x	x	x	32	20	40*	22*	33*
COc1ccc(/C(C)=N/NC(=O)c2nnn(-c3nonc3N)c2CN(C)c2ccccc2)cc1	x	x	40	1	-8	13*	3	8
O=C(CCN1C(=O)/C(=C\c2ccccc2)SC1=S)NNC(=O)c1cccnc1	-4	9	165	3	1	21*	5	1
CCc1nn(CC(=O)NC(C)CCc2ccccc2)c(=O)c2cc3cc(F)ccc3n12 (stereo not drawn)	x	x	449	-6	4	-3	x	x
CC/C(C)=C1\SC(N2CCN(c3cccc(C(F)(F)F)c3)CC2)=NC1=O	50	5	278	-2	9	4	x	x
CCOC(=O)c1c(CN(CC)CC)n(-c2ccccc2)c2ccc(O)cc12	x	x	187	15	1	-3	x	x
COc1cccc(/C=N/Nc2ccc([N+](=O)[O-])cn2)c1O	x	x	257	-4	-3	23*	15*	5
Cc1ccsc1C(=O)Nc1ccc(OCc2ccccc2)cc1	x	x	340	3	15	9.7*	0	3

Compound activity (PubChem BioAssay)
